An excerpt weighted towards active compounds, which were near 3% of everything screened.
MITF act: increases MITF-driven TRPM1 promoter luciferase signal | SK-MEL-5 TRPM1-promoter luciferase, 24 h; % of positive control, neutral wells = 0 | activation, % at 12.5 µM | hit rate 0.75% among 300,000;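 active = mean activation of at least 80% with every replicate also reaching 80%; inconclusive = mean reaches 80% but some replicate falls short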;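 also: 0% = neutral control wells and 100% = parthenolide positive control wells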
NSD2 inh: blocks human histone methyltransferase NSD2. NSD2 peptide methylation, AlphaScreen, 120 min. O96028. hit rate 0.54% among 310,000. inhibition, % at 12.5 µM; in the data active = inhibition above about 50%
CASP6 VEID inh: blocks human caspase-6 cleavage activity | P55212 | purified caspase-6, Z-VEID-R110 cleavage fluorescence | inhibition, % at 12.5 µM | hit rate 0.53% among 350,000 | AID 686996;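 active = mean inhibition across replicates at least about 35%, with every replicate also reaching that limit, limit read from the data; inconclusive = only one of the two criteria met; inactive = neither criterion met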;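 also: 0% = median of neutral control wells and 100% = no fluorescence left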
Target sequence (P55212 24-179 limits assumed): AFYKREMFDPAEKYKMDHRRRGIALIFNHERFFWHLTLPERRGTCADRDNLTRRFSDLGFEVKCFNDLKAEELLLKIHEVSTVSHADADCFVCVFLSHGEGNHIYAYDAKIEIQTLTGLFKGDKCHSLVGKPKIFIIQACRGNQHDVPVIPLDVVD
Target sequence (P55212 194-293 limits assumed): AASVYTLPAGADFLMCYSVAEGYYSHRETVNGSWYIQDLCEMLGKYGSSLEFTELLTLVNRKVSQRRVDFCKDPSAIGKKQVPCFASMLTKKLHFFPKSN
Wnt bcat act: Wnt/beta-catenin pathway activation | Wnt/beta-catenin reporter cell assay, activator, plate reader | activation, % at 9.35 µM | hit rate 1.2% among 300,000; in the data active = activation above about 30%, passing the limit was not always enough; inconclusive = no clear call, values can overlap the other calls;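 also: 0% = neutral control wells and 100% = positive control wells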
esBAF inh: SWI/SNF esBAF complex inhibition | mouse ES cells, Bmi1-luciferase knock-in reporter, 24 h; 100% = twice the neutral-well signal | reporter increase, % at 12.5 µM | hit rate 2% among 350,000; in the data active = activation above about 40%; inconclusive = no clear call, values can overlap the other calls;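 also: 0% = median of the plate's neutral control wells and 100% = double that signal; a rise in the Bmi1 reporter signal indicates esBAF inhibition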
Xi reactivation: X-chromosome reactivation activator | XiGFP mouse fibroblasts, % GFP-positive cells imaging, 3 d; cells co-treated with 5-aza-dC sensitizer; scaled so ellipticine positive control = 100% | activation, % at 7.58 µM | hit rate 0.055% among 360,000 | AID 743238;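 active = mean normalized replicate activation at least 10% and every replicate at or above 10%; inconclusive = only one of the two criteria met; inactive = mean below 10% and not all replicates reach 10%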;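 also: 0% = median of on-plate neutral control wells and 100% = ellipticine 6 µM median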
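Material: XiGFP fibroblasts, SV40-immortalized; Buffer or medium: DMEM containing 5-aza-dC; Compound dosing: single point; Times: 3 days compound exposure.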
AlphaScreen art: interferes with AlphaScreen signal, flagging NSD2 false positives; shares compounds with NSD2 inh; AID 1053174; AC35, µM (doses to about 10 µM), for inactives: at the top dose activity change, negative = signal loss; AlphaScreen artifact counterscreen, preloaded methylated H4 peptide; hit rate 9.4% among 1,500; call rule not given here
* hit, by the source's call; ? = inconclusive; / = no result shown.

SMILES | MITF act | NSD2 inh | CASP6 VEID inh | Wnt bcat act | esBAF inh | Xi reactivation | AlphaScreen art
CCN(C(=S)Nc1cccnc1)c1cccc2ccccc12 | -23 | 100* | 13 | -1 | / | 0 | -6%
CCOC(=O)C1=C(C)OC2(O)c3ccccc3C(=O)C12O (configuration not stated) | / | 107* | 24 | -4 | -13 | 0 | 1%
Cc1c(N=NC2=C(O)CC(C)(C)CC2=O)c(=O)n(-c2ccccc2)n1C | -10 | 96* | 1 | -3 | / | 0 | -2%
CC(=O)c1c(C)[nH]c(C(=O)CSc2nnc(-c3ccco3)n2Cc2ccccc2)c1C | 5 | 58* | / | / | 10 | / | -1%
Cc1cccc(Nc2nc(NCc3ccco3)nc(N)c2[N+](=O)[O-])c1 | 4 | 96* | 4 | 2 | -5 | 0 | -5%
COc1cc(-c2cc3nc(NCCN(C)C)ccn3n2)cc(OC)c1OC | / | 0 | -24 | 1 | -11 | 0 | /
COc1ccc(CN(C)C[C@H]2Oc3ccc(NC(=O)NC4CCCCC4)cc3C(=O)N([C@@H](C)CO)C[C@H]2C)cc1 | / | / | 0 | / | 0 | 1 | /
COc1ccc(/C=N/Nc2cc(N3CCCC3)nc(N3CCCC3)n2)cc1 | 7 | 102* | 1 | 0 | -25 | 0 | -9%
S=C(Nc1cccnc1)Nc1cccc2cnccc12 | -7 | 108* | 44* | 4 | -7 | 0 | 2%
Cc1noc(C)c1NC(=O)N(C)C[C@@H]1OCCCC[C@@H](C)Oc2ccc(NS(=O)(=O)c3ccc(F)cc3)cc2C(=O)N([C@H](C)CO)C[C@@H]1C | / | / | -4 | / | -1 | 3 | /
O=C1Nc2ccccc2/C1=N\N=C\c1ccc(O)c(O)c1 | 2 | 119* | 36* | 5 | / | 0 | 3µM*
CC(=O)c1ccc(N2CCN(C(=O)[C@H](C)NC(=O)c3ccccc3Cl)CC2)cc1 | 2 | 65* | -4 | 3 | 9 | 0 | -2%
NS(=O)(=O)c1ccc(NC2=CC(=O)C(=O)c3ccccc32)cc1 | / | 58* | 68* | 0 | 6 | 1 | -5%
O=C(Nc1cccc(O)c1)c1c(O)c2ccccc2[nH]c1=O | / | -2 | -1 | 19 | -4 | 0 | /
O=C(CCCCCN1C(=O)c2ccccc2C1=O)Nc1ccccc1 | -6 | -4 | / | / | 0 | / | /
CCN(CC)CCCN(Cc1cc2cc3c(cc2[nH]c1=O)OCO3)C(=S)NCc1ccco1 | 8 | 74* | -8 | -1 | / | 0 | -1%
COc1cc(/C=C(\C#N)c2nc3ccc(C)cc3[nH]2)cc([N+](=O)[O-])c1O | 25 | 61* | 16 | 3 | / | 0 | -17%
O=C1NC[C@@H](c2ccccc2)OC(=O)[C@H](Cc2ccc(F)cc2)C/C=C\C[C@H]1CC(=O)N(CCO)Cc1ccccc1 | 2 | / | -2 | 0 | 0 | 0 | /
N=c1c(C(=O)NCc2ccco2)cc2c(=O)n3ccccc3nc2n1C1CCCC1 | -11 | 66* | 99* | -4 | -7 | 0 | 1%
O=C(Nc1ccc(N2CCCC2=O)cc1)c1cccc(F)c1 | 58 | 3 | -4 | 27 | / | / | /
COc1ccc2c3c([nH]c2c1)[C@H](CO)N(Cc1cc(F)ccc1F)CC31CCN(C)CC1 | / | / | / | / | / | 0 | /
Cc1ccc(S(=O)(=O)Nc2ccc3c(c2)C(=O)N([C@@H](C)CO)C[C@@H](C)[C@H](CN(C)C(=O)Nc2ccc4c(c2)OCO4)O3)cc1 | / | / | / | / | 5 | 0 | /
Cc1nc(N)sc1-c1nnc(SCC(=O)Nc2ccccc2C(F)(F)F)n1C | -3 | 125* | / | -5 | -3 | / | 0%
COc1ccc(C(=O)N[C@H](C(=O)NCc2ccc(C)cc2)C(C)C)cc1 | 9 | 75* | 0 | -2 | -3 | 0 | -3%
Cc1ccc2nc(-c3ccc(O)c(O)c3)cn2c1 | -41 | 55* | 38* | 0 | -53 | 0 | -11%
SMILES | MITF act | NSD2 inh | CASP6 VEID inh | Wnt bcat act | esBAF inh | Xi reactivation | AlphaScreen art
COc1cccc(-c2nc(COc3ccc(Cl)cc3Cl)no2)c1 | / | -2 | -1 | 2 | 5 | 0 | /
O=C(C1CCCC1)N1CC2(C1)[C@@H](c1ccccc1)[C@H](CO)N2C(=O)CC1CC1 | / | / | -1 | / | / | 0 | /
CC(=O)N(C)C[C@H]1Oc2ncc(/C=C/c3ccccc3)cc2C(=O)N([C@H](C)CO)C[C@@H]1C | / | / | 1 | / | 0 | 0 | /
COc1ccc(C(=O)O/N=C(\N)c2ccncc2)cc1OC | 14 | -4 | / | / | 23 | 0 | /
COC1=C(C)C(=O)C2=C(C1=O)C1C3CC4=C(C(=O)C(OC)=C(C)C4=O)C(CNC(=O)C(C)=O)N3C(C#N)C(C2)N1C (configuration not stated) | / | 75* | 19 | -26 | / | 5 | -3%
COc1ccc(-c2c(C)nc3c(-c4ccccn4)cnn3c2N)cc1 | / | -2 | -2 | 22 | 26 | 0 | /
O=C(c1ccc(-c2nc3ccccc3s2)s1)N1CCOCC1 | / | -4 | 3 | -7 | / | 0 | /
O=C(C[C@@H]1CC[C@H]2[C@@H](COC[C@@H](O)CN2Cc2ccc(Cl)cc2)O1)Nc1nccs1 | / | / | -2 | / | 0 | 0 | /
Cc1cccc(N2C(=O)c3cccc4c(N5CCCCC5)c([N+](=O)[O-])cc(c34)C2=O)c1C | 4 | 0 | / | -4 | / | 0 | /
COc1ccc2c3c([nH]c2c1)[C@@H](CO)N(Cc1ccccn1)CC31CN(C(=O)c2ccccn2)C1 | / | / | / | / | / | 0 | /
CCCN(CCC)CCNC(=O)c1cc2c(-c3ccccc3F)nn(C)c2s1 | -9 | 53* | -1 | -2 | / | 0 | -3%
CC1(C)Cc2ccccc2C(Nn2cnnc2)=N1 | 0 | 3 | -2 | -2 | -2 | / | /
O=C(NC(=S)Nc1ncc(Br)cc1Br)c1cncc(Br)c1 | 14 | -2 | / | -2 | 1 | / | /
Cc1ccc(S(=O)(=O)N2CCN(C(=O)C(F)(F)F)C2c2ccc(N(C)C)cc2)cc1 (configuration not stated) | / | 122* | -1 | 1 | 2 | 0 | -3%
COc1cccc(C(=O)Nc2ccc3[nH]ncc3c2)c1 | 41 | 0 | 2 | 8 | 0 | 0 | /
Cn1c(=O)cc2c3c(c(N4CCCCC4)ccc31)C(=O)c1ccccc1-2 | / | 71* | -1 | 0 | / | 0 | 7.8µM*
C[C@H]1CN(C)C(=O)c2cc(N(C)C)ccc2O[C@H]1CN(C)C | / | / | / | / | / | 0 | /
CC=Cc1ccc2n(c1=O)C[C@H]1[C@H](CO)[C@@H](C(=O)NC3CCCC3)N(CCC)[C@@H]21 (mixture of isomers) | / | / | 1 | / | / | 0 | /
COc1ccccc1NC(=O)C(C)OC(=O)CCNS(=O)(=O)c1cccc(C(F)(F)F)c1 (configuration not stated) | -4 | 105* | -2 | -5 | -1 | -1 | -3%

Source: PubChem BioAssay (Broad Institute)
